From ChEMBL document CHEMBL1142099, “Paecilodepsipeptide A, an antimalarial and antitumor Cyclohexadepsipeptide from the insect pathogenic fungus Paecilomyces cinnamomeus BCC 9616” (J Nat Prod, 2007)
Activity calls are given as the source filed them. The rule behind the calls is not given here.

Tests used:
KB = experiment: Cytotoxicity against human KB cells; type: cell-based; conditions: for Activity: human, kb
Procedure, shortened: (§1)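 Colorimetric cytotoxicity assay on KB (oral human epidermoid carcinoma), BC (human breast cancer) and Vero (African green monkey kidney fibroblast) cells; IC50 determined, Vero tested up to 67 µM (50 µg/mL). Ellipticine used as reference standard.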

[1] = Cytotoxicity against human BC cells; type: cell-based; conditions: for Activity: human, bc; procedure, shortened: as §1
Vero = experiment: Cytotoxicity against African green monkey Vero cells upto 67 uM; type: cell-based; conditions: chlorocebus sabaeus; procedure, shortened: as §1
Plasmodium falciparum = experiment: Antimalarial activity against Plasmodium falciparum K1; type: functional, organism-based
Procedure, shortened: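 P. falciparum K1 (multidrug-resistant strain) tested by microculture radioisotope technique; IC50 determined. Dihydroartemisinin used as reference standard.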

Row | SMILES | Activity (KB) | Activity [1] | Activity (Vero) | Activity (Plasmodium falciparum) | IC50 (KB; Homo sapiens, KB) [µM] | IC50 ([1]; Homo sapiens, BC) [µM] | IC50 (Plasmodium falciparum) [µM]
1 | CC(C)=CCOc1ccc(C[C@@H](NC(=O)[C@@H](C)NC(=O)[C@@H](Cc2ccc(O)cc2)NC(=O)CNC(=O)[C@H](C)NC(=O)[C@@H](O)Cc2ccccc2)C(=O)O)cc1 [PAECILODEPSIPEPTIDE B] | Not Active | Not Active | Not Active | inactive |  |  | 
2 | COC(=O)[C@@H](Cc1ccc(OCC=C(C)C)cc1)NC(=O)[C@@H](C)NC(=O)[C@@H](Cc1ccc(O)cc1)NC(=O)CNC(=O)[C@H](C)NC(=O)[C@@H](O)Cc1ccccc1 [PAECILODEPSIPEPTIDE C] | Not Active | Not Active | Not Active | inactive |  |  | 
3 | CC(C)=CCOc1ccc(C[C@H]2NC(=O)[C@@H](C)NC(=O)[C@@H](Cc3ccc(O)cc3)NC(=O)CNC(=O)[C@H](C)NC(=O)[C@H](Cc3ccccc3)OC2=O)cc1 [PAECILODEPSIPEPTIDE A] |  |  | Not Active |  | 5.9 | 6.6 | 4.9
